ChEMBL document CHEMBL1921710, “Anti-staphylococcal activity and β-lactam resistance attenuating capacity of structural analogues of (-)-epicatechin gallate” (2011)
Converted amounts (≈) assume the structure as drawn. The source made the active and inactive calls. The rule behind the calls is not given here.

Key:
Staphylococcus aureus [1] = experiment: Antistaphylococcal activity against epidemic Staphylococcus aureus isolate 16 by CLSI broth microplate assay; type: functional
How it was run: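 MIC against MRSA clinical isolate EMRSA-16, measured by CLSI broth microplate dilution. Compounds were dissolved in 60% v/v EtOH, then diluted into broth.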

Staphylococcus aureus [2] = experiment: Potentiation of oxacillin-induced antistaphylococcal activity against epidemic Staphylococcus aureus isolate 16 at 12.5 ug/mL by CLSI broth microplate assay; type: functional, organism-based
How it was run: (§1)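 Oxacillin MIC against EMRSA-16 with the analogue held at a fixed concentration. Run in 96-well trays with about 10^4 CFU in 100 μl Mueller–Hinton broth containing 2% w/v NaCl. Compounds were dissolved in 60% v/v EtOH before dilution into broth.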

Staphylococcus aureus [3] = experiment: Potentiation of oxacillin-induced antistaphylococcal activity against epidemic Staphylococcus aureus isolate 16 at 6.25 ug/mL by CLSI broth microplate assay; type: functional, organism-based; how it was run: as §1

| MIC (Staphylococcus aureus [1]) | SMILES | Activity (Staphylococcus aureus [2]) | Activity (Staphylococcus aureus [3]) |
| --- | --- | --- | --- |
| 16 µg/mL (≈ 42.3 µM) | O=C(O[C@@H]1Cc2ccccc2O[C@@H]1c1ccccc1)c1cc(O)c(O)c(O)c1 | Active | Active |
| 16 µg/mL (≈ 42.3 µM) | O=C(O[C@@H]1Cc2ccccc2O[C@H]1c1ccccc1)c1cc(O)c(O)c(O)c1 | Active | Active |
|  | O=C(N[C@@H]1Cc2c(O)cc(O)cc2O[C@@H]1c1ccc(O)c(O)c1)c1cc(O)c(O)c(O)c1 | Active |  |
| 64 µg/mL (≈ 156 µM) | O=C(O[C@@H]1Cc2c(O)cc(O)cc2O[C@@H]1c1ccccc1)c1cc(O)c(O)c(O)c1 | Active | Active |
| 128 µg/mL (≈ 300 µM) | O=C(O[C@@H]1Cc2c(O)cc(O)cc2O[C@@H]1c1cccc(O)c1)c1cc(O)c(O)c(O)c1 | Active |  |
| 128 µg/mL (≈ 289 µM) | O=C(O[C@@H]1Cc2c(O)cc(O)cc2O[C@@H]1c1cc(O)cc(O)c1)c1cc(O)c(O)c(O)c1 | Active |  |

| SMILES | MIC (Staphylococcus aureus [1]) | Activity (Staphylococcus aureus [2]) | Activity (Staphylococcus aureus [3]) |
| --- | --- | --- | --- |
| Cc1onc(-c2ccccc2)c1C(=O)N[C@@H]1C(=O)N2[C@@H]1SC(C)(C)[C@@H]2C(=O)O [OXACILLIN] | 512 µg/mL (≈ 1280 µM) |  |  |
| O=C(O[C@@H]1Cc2c(O)cc(O)cc2O[C@@H]1c1ccc(O)c(O)c1)c1cc(O)c(O)c(O)c1 [EPICATECHIN GALLATE] | 128 µg/mL (≈ 289 µM) | Active |  |
